Results from paper PMC4887403 (Bioorganic & medicinal chemistry letters, 2016).

What was measured:
[1] = tested on: asexual parasites of the chloroquine-sensitive 3D7 strain of P. falciparum; assay: asexual blood stage assay; type: cell-based; conditions: Plasmodium falciparum, 3D7, read-out: asexual activity (IC50, text)
Summary of the method: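 Asexual blood-stage parasites of chloroquine-sensitive P. falciparum 3D7 are tested with test compound in an 11-point dose-response, in duplicate. Each run includes a positive control and a DMSO negative control.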

[2] = tested on: HepG2 cells; assay: HepG2 cell viability; type: cell-based; conditions: highest concentration tested 46 µM
Summary of the method: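 HepG2 cells are incubated with test compound to measure general cytotoxicity as cell viability. The assay uses an 11-point dose-response in duplicate, with a positive control and a DMSO negative control.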

[3] = tested on: malaria transmission; conditions: mouse model; cited from earlier work

| IC50 [1] [nM] | SMILES | other results |
| --- | --- | --- |
| < 100 | Cn1c(=O)n(-c2cccc(C(F)(F)F)c2)c2c3cc(-c4ccc(N)cc4)ccc3ncc21 [Compound 35] | – |
| < 100 | Cn1c(=O)n(-c2cccc(C(F)(F)F)c2)c2c3cc(-c4cccc(N)c4)ccc3ncc21 [Compound 37] | – |
| – | Cn1c(=O)n(-c2ccc(C#N)cc2)c2c3cc(-c4ccc(N)nc4)ccc3ncc21 [Compound 60] | HepG2 cytotoxicity [2]: no measurable HepG2 cytotoxicity |
| – | Nc1ccc(-c2ccc3ncc4ccc(=O)n(-c5cccc(C(F)(F)F)c5)c4c3c2)cn1 [Torin 2] | efficacy for blocking malaria transmission [3]: efficacy for blocking malaria transmission in a mouse model |
